Measured values as given in PubChem BioAssay.
Results filed as inconclusive are left out.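 The calls were made as follows, unless noted: active = viability at or below 27.92% in each of two runs, the all-compound median minus 4 SD; inconclusive = no clear call, values can overlap the other calls; inactive = the rest.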

What was measured:
[1] = S. cerevisiae growth inhibition in permissive medium (OD615), pilot counter-assay for S. cerevisiae lifespan shortening project, permissive growth control (AID 705;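 active = growth inhibition above 25% in both replicates, a cutoff set 3 SD above the mean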); details: OD615, 24 h, at 10 µM, hits give high values
How it was run: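 assay system = Saccharomyces cerevisiae strain carrying genetically modified DeaD replicative-lifespan system | medium = SC raffinose/galactose permissive medium | dosing = 10 µM single dose, 0.25% DMSO | schedule = 24 h compound exposure at 30 °C after 4 h pre-growth | measured by = OD at 615 nm | read-out basis = growth inhibition from lowered OD615 after 24 h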

[2] = S. cerevisiae growth inhibition in restrictive medium, OD615, pilot screen, restrictive growth control, yeast lifespan reduction project (AID 706;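 active = growth inhibition above a set limit, 3 SD over mean compound inhibition, in both replicates, cut at about 43% in these data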;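 also: modified DeaD lifespan yeast strain shifted to restrictive glucose medium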); details: OD615, 48 h, at 10 µM, hits give high values
How it was run: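 Buffer or medium: CSMM-D glucose medium. Material: genetically modified Saccharomyces cerevisiae, DeaD replicative lifespan assay strain. Times: 48 h compound exposure at 30 °C. Measured by: optical density at 615 nm.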

[3] = doxorubicin toxicity protection in MRP-1 cells – H69AR cells, CellTiter-Glo, duplicate, MRP-1 activator project, pilot screen (AID 807;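 active = viability increase at or above a cutoff of the median across tested compounds plus 3 SD, cut at about 8.5% in these data, passing the limit was not always enough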;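 also: compound pretreatment 18-22 h then 72 h combined with doxorubicin; 0% = doxorubicin alone and 100% = vehicle without doxorubicin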); details: H69AR viability with doxorubicin, CellTiter-Glo luminescence; at 10 µM; hits give high values
[4] = viability of HCT116 without oncogenic beta-catenin – human colon tumor cells, pilot screen (AID 823;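 active = cell viability at or below a set limit in both duplicate runs, the limit being the all-compound median minus 4 SD, cut at about 23% in these data, passing the limit was not always enough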;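 also: 0% = wells killed by 20 µM Hyamine and 100% = untreated DMSO cell wells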); details: HCT116 beta-catenin knockout viability, CellTiter-Glo, 60 h; at 10 µM; hits give low values
[5] = viability of PTEN-null HCT116 cells – cell-based, HCT116 clonal line, CellTiter-Glo, pilot screen (AID 824); details: HCT116 PTEN-deleted viability, 60 h, at 10 µM, hits give low values;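 also: 0% = 20 µM Hyamine control and 100% = vehicle cell control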
[6] = RAM pathway blockade in budding yeast – dse1pr::URA3 reporter, 5-FOA selection, pilot screen (AID 869;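 active = inhibition over a set limit, the all-compound mean plus 3 SD, in both replicate runs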;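 also: 0% = DMSO wells with no growth and 100% = 10 µM 1-NA-PP1 with full growth; RAM network block rescues cells from 5-FOA so hits raise OD615 growth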); details: S. cerevisiae dse1pr::URA3 5-FOA growth, OD615, 2 d; at 10 µM; hits give high values; strain carries analog-sensitive mutant Cbk1 kinase
[7] = RAM signaling pathway blockade in yeast – S. cerevisiae, Pdr1DBD-CYC8 efflux-inhibited sensitized strain, primary screen (AID 1298;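 active = RAM network inhibition above 8.4% in each of two replicates, 3 SD over the compound average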;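 also: 0% = DMSO untreated cells without growth and 100% = 10 µM 1-NA-PP1 full growth; higher means more yeast growth rescued from 5-FOA killing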); details: S. cerevisiae cbk1-as DSE1-URA3 strain, 5-FOA growth OD615, 2 d; at 50 µM; hits give high values

CC(=O)Nc1ccc(C(=O)c2ccccc2)cc1
inactive: growth inhibition [1] 8.43% | growth inhibition [2] 6.52% | viability increase [3] -1.14% | viability [4] 95.4% | viability [5] 92.5% | inhibition [6] 0.97% | RAM network inhibition [7] 0.62%

CCn1c(SCC(=O)Nc2cccc(F)c2)nc2c(c1=O)SC(C)C2 (stereo not drawn)
inactive: growth inhibition [1] -11.8% | growth inhibition [2] -1.47% | viability increase [3] -0.53% | viability [4] 94.8% | viability [5] 86.8% | inhibition [6] 1.57% | RAM network inhibition [7] 4.64%

CCOC(=O)Cn1c(=NC(=O)CSC(C)=O)sc2ccccc21
inactive: growth inhibition [1] 0% | growth inhibition [2] 8.74% | viability increase [3] -4.54% | viability [4] 105% | viability [5] 106% | inhibition [6] 0.465% | RAM network inhibition [7] 4.02%

CC1=CC(C)(C)N(C(=O)CSc2nccn2C)c2cc(C)ccc21
inactive: growth inhibition [1] -12.3% | growth inhibition [2] -6.42% | viability increase [3] -3.04% | viability [4] 84.6% | viability [5] 84% | inhibition [6] 1.09% | RAM network inhibition [7] 0.77%

CCOC(=O)N1CCN(C(=O)CSc2nnc(-c3ccc(C)c(C)c3)o2)CC1
inactive: growth inhibition [1] -1.67% | growth inhibition [2] 1.73% | viability increase [3] -2.44% | viability [4] 111% | viability [5] 97.4% | inhibition [6] 2.31% | RAM network inhibition [7] 4.67%

Cc1cc(NC(=O)c2cc(CC(C)C)on2)no1
inactive: growth inhibition [1] -5.71% | growth inhibition [2] -12.5% | viability increase [3] -1.75% | viability [4] 106% | viability [5] 94.5% | inhibition [6] 0.67% | RAM network inhibition [7] 6.04%

CC(C)Cc1nc(C(N)=O)c2[nH]c(=O)n(-c3ccc(F)cc3)c2n1
inactive: growth inhibition [1] -21.3% | growth inhibition [2] -27.8% | viability increase [3] -2.13% | viability [4] 100% | viability [5] 91.2% | inhibition [6] 3.68% | RAM network inhibition [7] 8.63%

O=C(CSc1nc2c(c(=O)n1-c1ccc(Cl)cc1)SCC2)NCc1ccco1
inactive: growth inhibition [1] -4.73% | growth inhibition [2] -0.115% | viability increase [3] -4.49% | viability [4] 86.2% | viability [5] 89% | inhibition [6] 0.225% | RAM network inhibition [7] 4.2%

COCCCN1Cc2cccc(C(=O)O)c2C1=O
inactive: growth inhibition [1] 1.16% | growth inhibition [2] 4.03% | viability increase [3] -2.13% | viability [4] 103% | viability [5] 102% | inhibition [6] 0.525% | RAM network inhibition [7] 7.02%

O=C(Nc1ccccc1)N1CCN2C(=O)c3ccccc3C12c1ccccc1 (stereo not drawn)
inactive: growth inhibition [1] -7.51% | growth inhibition [2] -1.31% | viability increase [3] -2.35% | viability [4] 89.9% | viability [5] 89.5% | inhibition [6] 1.29% | RAM network inhibition [7] 2.89%

O=C(Cn1cc2c(n1)CCCC2)Nc1cc(-c2cccc(Cl)c2)no1
inactive: growth inhibition [1] 3.94% | growth inhibition [2] 3.73% | viability increase [3] 0.67% | viability [4] 99.2% | viability [5] 87.2% | inhibition [6] 0.9% | RAM network inhibition [7] 2.24%

CCNC(=O)c1c(C)nc2ccccn12
inactive: growth inhibition [1] 3.27% | growth inhibition [2] -7.95% | viability increase [3] -3.03% | viability [4] 101% | viability [5] 91% | inhibition [6] -0.1% | RAM network inhibition [7] 0.67%

Cc1sc2ncn(CC(=O)NCc3ccccn3)c(=O)c2c1S(=O)(=O)N1CCOCC1
inactive: growth inhibition [1] -11.7% | growth inhibition [2] -5.54% | viability increase [3] 1.3% | viability [4] 101% | viability [5] 99.5% | inhibition [6] 0.485% | RAM network inhibition [7] 3.01%

CCOC(=O)N1CCC(C(=O)Nc2ccc(OCC)cc2)CC1
inactive: growth inhibition [1] 5.44% | growth inhibition [2] -3.75% | viability increase [3] -1.27% | viability [4] 88% | viability [5] 93.9% | inhibition [6] 0.495% | RAM network inhibition [7] 6.44%

CC1=C(C)C(=O)N(CCC(=O)O)C1=O
inactive: growth inhibition [1] -12.6% | growth inhibition [2] -20.3% | viability increase [3] -1.09% | viability [4] 95.3% | viability [5] 93.8% | inhibition [6] 1.52% | RAM network inhibition [7] 3.32%

Cc1c(NC(=O)C2CC=CCC2C(=O)O)c(=O)n(-c2ccccc2)n1C (stereo not drawn)
inactive: growth inhibition [1] -5.59% | growth inhibition [2] -6.86% | viability increase [3] -0.87% | viability [4] 101% | viability [5] 94.3% | inhibition [6] 1.54% | RAM network inhibition [7] 1.99%

Cc1ccc(NC(=O)CN(c2cc(C)cc(C)c2)S(=O)(=O)c2c(C)noc2C)nc1
inactive: growth inhibition [1] -8.61% | growth inhibition [2] -7.12% | viability increase [3] -3.03% | viability [4] 69.4% | viability [5] 70.6% | inhibition [6] 0.895% | RAM network inhibition [7] 7.84%

COc1ccccc1CC(=O)N1CCN(c2cccc(C(F)(F)F)c2)CC1
inactive: growth inhibition [1] -9.59% | growth inhibition [2] 5.32% | viability increase [3] 1.84% | viability [4] 39.9% | viability [5] 60.9% | inhibition [6] 1.1% | RAM network inhibition [7] 7.84%

Cc1ccnc(SCC(=O)O)n1
inactive: growth inhibition [1] -0.18% | growth inhibition [2] -10.8% | viability increase [3] -1.15% | viability [4] 101% | viability [5] 101% | inhibition [6] 1.29% | RAM network inhibition [7] 1.08%

Cc1onc(-c2ccccc2)c1C(=O)Nc1ccc2c(c1)OCCO2
inactive: growth inhibition [1] -5.44% | growth inhibition [2] -6.46% | viability increase [3] -0.35% | viability [4] 96.6% | viability [5] 94.9% | inhibition [6] 2.96% | RAM network inhibition [7] 2.34%

O=C(Nc1nnc(-c2ccc3c(c2)CCCC3)o1)C1COc2ccccc2O1 (stereo not drawn)
inactive: growth inhibition [1] 5.39% | growth inhibition [2] 23% | viability increase [3] -2.7% | viability [4] 44.3% | viability [5] 51.1% | inhibition [6] 0.315% | RAM network inhibition [7] -1.78%

CCN1CCCC1CNC(=O)C1c2ccccc2C(=O)N(CCOC)C1c1ccc(F)cc1 (stereo not drawn)
inactive: growth inhibition [1] -3.19% | growth inhibition [2] -18.9% | viability increase [3] -1.76% | viability [4] 95.6% | viability [5] 98.1% | inhibition [6] 1.17% | RAM network inhibition [7] 7.82%

COc1ccc(-c2nc(CSCC(=O)N3CCN(C4CCCCC4)CC3)c(C)o2)cc1OC
inactive: growth inhibition [1] -5.55% | growth inhibition [2] 7.03% | viability increase [3] -1.54% | viability [4] 87.8% | viability [5] 96.3% | inhibition [6] 1.04% | RAM network inhibition [7] 2.38%

O=C(Nc1ccc2nc3n(c(=O)c2c1)CCCCC3)c1ccccn1
inactive: growth inhibition [1] -2.29% | growth inhibition [2] 2.34% | viability increase [3] 1.28% | viability [4] 102% | viability [5] 107% | inhibition [6] 0.8% | RAM network inhibition [7] -2.05%
